By IC50 is commonly meant the point on the concentration scale where inhibition reaches its midpoint.

Drawing on ChEMBL document CHEMBL1156352, “New antiviral cassane furanoditerpenes from Caesalpinia minax” (J Nat Prod, 2001), this text covers IC50, selectivity ratio and CC50 for 6 molecules.

Values after ≈ are worked out from the molar mass of the structure shown.

Data set [1] deals with Human respirovirus 3. As to the kind of experiment: Antiviral activity against Parainfluenza virus type 3 infected in human Hep2 cells assessed as inhibition of virus-induced cytopathogenic effect. Format: functional, organism-based. The following applies: Human respirovirus 3, HEp-2. An outline of the steps:
(§1)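 Run in 96-well plates on Hep-2 cell monolayers, with ribavirin as positive control and an untreated infection control. Para3 virus suspension was added and CPE was scored under an inverted microscope. IC50 was the concentration that reduced CPE by 50% relative to virus control. TC50 was the concentration giving 50% cytotoxic effect.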
A general note: Cytopathic effects are the visible damage that an infection or toxin causes in cultured cells.

Data set [2] can be described thus: Therapeutic index, ratio of TC50 for human Hep2 cells to IC50 for Parainfluenza virus type 3. Format: cell-based, HEp-2. Conditions: read-out: TI. An outline of the steps: as §1
Data set [3] is described as follows: Cytotoxicity against human Hep2 cells. Format: cell-based, HEp-2. The following applies: read-out: LC50 (the source's name).

For the molecule `C=C1c2ccoc2C[C@H]2[C@H]1[C@@H](OC(C)=O)[C@H](OC(C)=O)[C@@]1(O)C(C)(C)CC[C@H](OC(C)=O)[C@]21C` [CAESALAMIN C], the IC50 in data set [1] was determined as 8.2 µg/mL (≈ 17.3 µM). Further, the selectivity ratio in data set [2] is 23.9. In addition, the CC50 in data set [3] came to 196 µg/mL (≈ 414 µM).

`CO[C@]1(C)c2ccoc2C[C@H]2C1[C@@H](OC(C)=O)[C@H](OC(C)=O)[C@@]1(O)C(C)(C)CC[C@H](OC(C)=O)[C@]21C` (stereo partly drawn) [CAESALMIN F]: the IC50 in data set [1] is 7.8 µg/mL (≈ 15.4 µM). In addition, the selectivity ratio in data set [2] came to 17.5. In addition, in data set [3], the CC50 stood at 136 µg/mL (≈ 269 µM).

Consider `CC[C@H](/C=C/[C@@H](C)[C@H]1CC[C@H]2[C@@H]3CC=C4C[C@@H](O)CC[C@]4(C)[C@H]3CC[C@]12C)C(C)C` [STIGMASTEROL], for which the IC50 in data set [1] came to 37.5 µg/mL (≈ 90.9 µM). Also, in data set [2], the selectivity ratio is 3.6. The CC50 in data set [3] amounted to 137 µg/mL (≈ 331 µM).

Regarding `CC1(C)CC[C@H](O)[C@]2(C)[C@H]3Cc4occc4[C@H]4C(=O)O[C@@H](C[C@@]12O)[C@@H]43` [CAESALMIN G], in data set [1], the IC50 turned out to be 14.8 µg/mL (≈ 42.7 µM). Further, in data set [2], the selectivity ratio amounted to 3. The CC50 in data set [3] turned out to be 44.7 µg/mL (≈ 129 µM).

For the molecule `CC(=O)O[C@@H]1[C@@H]2[C@H](Cc3occc3[C@@]2(C)O)[C@@]2(C)[C@@H](OC(C)=O)CCC(C)(C)[C@]2(O)[C@H]1OC(C)=O` [CAESALMIN E], in data set [1], the IC50 was 10.3 µg/mL (≈ 20.9 µM). Moreover, the selectivity ratio in data set [2] turned out to be 16. Besides, the CC50 in data set [3] was 165 µg/mL (≈ 335 µM).

Turning to `CC(=O)O[C@@H]1[C@@H]2[C@H](Cc3occc3[C@]2(C)O)[C@@]2(C)[C@@H](OC(C)=O)CCC(C)(C)[C@]2(O)[C@H]1OC(C)=O` [CAESALMIN D], in data set [1], the IC50 came out at 9.6 µg/mL (≈ 19.5 µM). Also, in data set [2], the selectivity ratio was found to be 19.1. In data set [3], the CC50 was determined as 182 µg/mL (≈ 370 µM).
